# What was measured:
# Type in all cases: cell-based
# [1] = target: Cystic fibrosis transmembrane conductance regulator (Homo sapiens, UniProt P13569, F508DEL); assay: (§1) Potentiation of CFTR F508del mutant (unknown origin) expressed in human CFBE41o cells incubated for 10 mins in presence of forskolin measured for 7 secs by YFP halide assay
# Outline: (§2)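 CFBE41o- cells (CF bronchial line) transduced by adenovirus with F508del CFTR and YFP (H148Q/I152L/F47L). Cells held 24 h at 27°C, then treated 10 min at room temperature with 10 µM forskolin plus potentiator. YFP fluorescence read for 7 s across addition of NaI buffer (137 mM NaI). Activity = 1-(F/F0).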
# [2] = system: Cystic fibrosis transmembrane conductance regulator (Homo sapiens), P13569 [F508del]; assay: as §1; set-up: concentration or dose not given beside the values; outline: as §2
# Cystic fibrosis transmembrane conductance regulator (Homo sapiens), P13569 [F508del], sequence (P13569 as listed by the source): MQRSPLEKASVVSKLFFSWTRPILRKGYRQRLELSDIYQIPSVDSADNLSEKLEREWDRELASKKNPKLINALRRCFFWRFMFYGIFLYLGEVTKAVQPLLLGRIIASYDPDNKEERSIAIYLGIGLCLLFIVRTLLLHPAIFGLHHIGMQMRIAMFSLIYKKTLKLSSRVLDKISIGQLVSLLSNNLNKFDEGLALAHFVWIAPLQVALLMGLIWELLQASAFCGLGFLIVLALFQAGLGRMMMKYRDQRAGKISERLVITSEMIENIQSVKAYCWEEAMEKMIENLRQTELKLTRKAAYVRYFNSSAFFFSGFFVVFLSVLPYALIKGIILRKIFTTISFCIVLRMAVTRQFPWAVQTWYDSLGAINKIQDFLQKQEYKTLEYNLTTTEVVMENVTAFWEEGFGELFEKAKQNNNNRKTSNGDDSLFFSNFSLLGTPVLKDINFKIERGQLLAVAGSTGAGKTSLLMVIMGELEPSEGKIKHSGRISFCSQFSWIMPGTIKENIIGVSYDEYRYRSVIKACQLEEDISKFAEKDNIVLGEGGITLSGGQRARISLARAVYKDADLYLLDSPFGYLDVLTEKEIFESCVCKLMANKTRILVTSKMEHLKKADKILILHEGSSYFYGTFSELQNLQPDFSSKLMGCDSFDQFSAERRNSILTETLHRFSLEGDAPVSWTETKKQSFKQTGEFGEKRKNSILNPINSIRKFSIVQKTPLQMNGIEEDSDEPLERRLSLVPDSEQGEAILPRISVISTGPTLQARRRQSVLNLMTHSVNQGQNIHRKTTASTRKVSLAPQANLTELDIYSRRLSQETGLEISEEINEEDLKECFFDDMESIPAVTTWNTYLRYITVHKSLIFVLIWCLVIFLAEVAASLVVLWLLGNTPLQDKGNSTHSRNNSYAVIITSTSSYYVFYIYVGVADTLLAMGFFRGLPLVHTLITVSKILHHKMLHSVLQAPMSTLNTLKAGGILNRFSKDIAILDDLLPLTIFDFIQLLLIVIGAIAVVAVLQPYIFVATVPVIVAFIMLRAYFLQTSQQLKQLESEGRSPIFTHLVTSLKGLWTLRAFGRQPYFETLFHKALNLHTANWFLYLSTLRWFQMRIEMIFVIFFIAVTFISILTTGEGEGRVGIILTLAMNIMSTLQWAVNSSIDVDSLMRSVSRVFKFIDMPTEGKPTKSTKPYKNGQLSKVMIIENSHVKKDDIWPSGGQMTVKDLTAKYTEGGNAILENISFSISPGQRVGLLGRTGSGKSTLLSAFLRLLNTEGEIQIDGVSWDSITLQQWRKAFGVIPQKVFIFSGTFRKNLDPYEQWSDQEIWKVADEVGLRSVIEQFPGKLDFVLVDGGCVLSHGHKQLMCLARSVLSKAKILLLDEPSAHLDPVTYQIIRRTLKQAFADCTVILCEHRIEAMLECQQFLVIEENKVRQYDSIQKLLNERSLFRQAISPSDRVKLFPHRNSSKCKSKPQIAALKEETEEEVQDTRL
# [3] = system: Cystic fibrosis transmembrane conductance regulator (Homo sapiens), P13569 [G551D]; assay: (§3) Potentiation of CFTR G551D mutant (unknown origin) expressed in HEK293 cells incubated for 10 mins in presence of forskolin measured for 2 mins by YFP halide assay; set-up: concentration or dose not given beside the values
# Cystic fibrosis transmembrane conductance regulator (Homo sapiens), P13569 [G551D], sequence (P13569 whole entry G551D): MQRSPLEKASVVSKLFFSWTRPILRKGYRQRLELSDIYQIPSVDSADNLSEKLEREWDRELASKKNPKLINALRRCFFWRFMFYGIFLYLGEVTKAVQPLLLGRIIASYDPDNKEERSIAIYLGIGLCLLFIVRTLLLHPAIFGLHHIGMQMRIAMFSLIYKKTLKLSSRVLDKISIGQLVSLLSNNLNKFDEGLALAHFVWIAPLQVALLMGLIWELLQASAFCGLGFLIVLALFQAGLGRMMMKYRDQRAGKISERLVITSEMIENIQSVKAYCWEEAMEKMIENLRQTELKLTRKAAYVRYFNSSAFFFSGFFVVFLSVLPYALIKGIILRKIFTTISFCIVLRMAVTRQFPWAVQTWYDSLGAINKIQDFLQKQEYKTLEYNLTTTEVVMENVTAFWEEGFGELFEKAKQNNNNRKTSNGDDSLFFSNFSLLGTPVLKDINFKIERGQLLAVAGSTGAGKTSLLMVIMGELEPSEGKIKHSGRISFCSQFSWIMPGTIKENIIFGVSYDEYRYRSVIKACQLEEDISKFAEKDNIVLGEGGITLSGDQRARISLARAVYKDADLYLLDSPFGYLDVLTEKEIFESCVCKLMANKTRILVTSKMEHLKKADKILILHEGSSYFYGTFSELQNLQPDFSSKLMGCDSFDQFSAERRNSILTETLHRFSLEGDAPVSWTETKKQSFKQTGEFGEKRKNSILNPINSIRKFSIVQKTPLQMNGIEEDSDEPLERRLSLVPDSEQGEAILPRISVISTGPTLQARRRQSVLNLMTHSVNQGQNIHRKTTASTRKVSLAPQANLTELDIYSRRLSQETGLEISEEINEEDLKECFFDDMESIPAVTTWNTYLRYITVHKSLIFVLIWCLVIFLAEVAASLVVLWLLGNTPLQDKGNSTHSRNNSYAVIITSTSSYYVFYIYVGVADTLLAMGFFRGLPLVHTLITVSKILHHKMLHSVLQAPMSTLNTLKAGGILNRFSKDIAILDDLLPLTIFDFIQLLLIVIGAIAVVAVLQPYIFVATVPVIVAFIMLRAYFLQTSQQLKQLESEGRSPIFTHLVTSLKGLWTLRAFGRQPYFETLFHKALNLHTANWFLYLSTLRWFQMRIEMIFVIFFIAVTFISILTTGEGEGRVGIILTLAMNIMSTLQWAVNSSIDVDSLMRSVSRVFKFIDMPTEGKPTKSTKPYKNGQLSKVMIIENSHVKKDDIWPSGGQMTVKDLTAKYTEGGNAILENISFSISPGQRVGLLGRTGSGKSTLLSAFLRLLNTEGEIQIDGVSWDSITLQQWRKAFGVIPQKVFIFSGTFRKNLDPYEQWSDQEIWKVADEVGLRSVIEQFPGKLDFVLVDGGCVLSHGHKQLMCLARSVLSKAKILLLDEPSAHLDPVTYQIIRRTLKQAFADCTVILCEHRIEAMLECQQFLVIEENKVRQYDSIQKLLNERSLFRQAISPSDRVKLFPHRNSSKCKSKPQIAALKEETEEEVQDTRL
# Outline: (§4)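 HEK293 cells transfected with the mutant CFTR (G551D, G178R, S549N or R117H) and YFP (H148Q/I152L/F47L), seeded directly after transfection, then 24 h at 37°C. Treated 10 min at room temperature with 10 µM forskolin plus potentiator. Fluorescence read for 2 min across addition of NaI buffer (375 mM NaI). Activity = 1-(F/F0).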
# [4] = target: Cystic fibrosis transmembrane conductance regulator (Homo sapiens, UniProt P13569, G551D); assay: as §3; outline: as §4
# Cystic fibrosis transmembrane conductance regulator (Homo sapiens, UniProt P13569, G551D), sequence (P13569 whole entry G551D): as above
# Cystic fibrosis transmembrane conductance regulator (Homo sapiens, UniProt P13569, F508DEL), sequence (P13569 as listed by the source): as the sequence (P13569 as listed by the source) above
SMILES,EC50 [1] [µM],Activity [2] [%],Activity [3] [%],EC50 [4] [µM]
CC1(C)Cc2c(sc(NC(=O)C3(O)CC3)c2C(N)=O)C(C)(C)O1,0.023,–,–,–
Cc1ccc(C(=O)Nc2sc3c(c2C(N)=O)CCNC3)s1,–,3,–,–
CC(C)(C)c1cc(C(C)(C)C)c(NC(=O)c2c[nH]c3ccccc3c2=O)cc1O [IVACAFTOR],0.126,100,50,1.3
CC1(C)Cc2c(sc(NC(=O)c3cc(C(F)(F)F)[nH]n3)c2C(N)=O)C(C)(C)O1,0.003,–,–,0.13
CC1(C)Cc2c(sc(NC(=O)[C@H](O)C(C)(C)C)c2C(N)=O)C(C)(C)O1,0.127,95,31,–
CC1(C)Cc2c(sc(NC(=O)[C@@H](O)C(C)(C)C)c2C(N)=O)C(C)(C)O1,0.0027,95,50,0.421
CC1(C)Cc2c(sc(NC(=O)c3cc(C(F)(F)F)n[nH]3)c2C(N)=O)C(C)(C)O1,–,107,49,–
CC1(C)Cc2c(sc(NC(=O)C3(CO)CC3)c2C(N)=O)C(C)(C)O1,0.015,105,57,1.32
CC1(C)Cc2c(sc(NC(=O)C3CNC(=O)C3)c2C(N)=O)C(C)(C)O1 (stereo not drawn),> 10,–,–,–
CC1(C)Cc2c(sc(NC(=O)c3cccnc3O)c2C(N)=O)C(C)(C)O1,0.19,–,–,–
Cc1n[nH]c(C(=O)Nc2sc3c(c2C(N)=O)CC(C)(C)OC3(C)C)c1Cl,–,92,68,–
CC1(C)Cc2c(sc(NC(=O)c3[nH]ncc3Cl)c2C(N)=O)C(C)(C)O1,0.002,96,77,–
CC1(C)Cc2c(sc(NC(=O)c3ccccc3O)c2C(N)=O)C(C)(C)O1,0.004,111,52,–
CC1(C)Cc2c(sc(NC(=O)C3CCNC3=O)c2C(N)=O)C(C)(C)O1 (stereo not drawn),0.101,–,–,–
CC1(C)Cc2c(sc(NC(=O)c3nnc[nH]3)c2C(N)=O)C(C)(C)O1,0.467,–,–,–

# From ChEMBL document CHEMBL4024762, “Discovery of N-(3-Carbamoyl-5,5,7,7-tetramethyl-5,7-dihydro-4H-thieno[2,3-c]pyran-2-yl)-lH-pyrazole-5-carboxamide (GLPG1837), a Novel Potentiator Which Can Open Class III Mutant Cystic Fibrosis Transmembrane Conductance Regulator (CFTR) Channels to a High Extent” (J Med Chem, 2018)
